Laboratory results as given in ChEMBL document CHEMBL3272173, “Synthesis and biological activity of peptide antagonists of luliberin (luteinizing hormone-releasing hormone)” (J Med Chem, 1979).
Where “and” joins values, the source holds several entries; their conditions need not be identical. Equal values may be shown once. Numbered stars: 1 amine (or outer) side, 2 acyl side, 3 side chain; on linkers, the order of the positions; unused ones are H or OH. Peptide text beside a SMILES is read from it. * marks the point of attachment. NHcHex = C1CCC(N*)CC1; CO = O=C([*:1])[*:2]

Experiments:
[1] = biological target: T1, Gonadotropin-releasing hormone receptor (Rattus norvegicus) (UniProt P30969); assay: In vitro antagonist activity at GNRHR in CD rat anterior pituitary gland assessed as inhibition of LH-RH-stimulated LH release at compound to LH-RH molar ratio of 1000 after 4 hrs by radioimmunoassay; conditions: concentration not given here
T1 sequence (whole entry): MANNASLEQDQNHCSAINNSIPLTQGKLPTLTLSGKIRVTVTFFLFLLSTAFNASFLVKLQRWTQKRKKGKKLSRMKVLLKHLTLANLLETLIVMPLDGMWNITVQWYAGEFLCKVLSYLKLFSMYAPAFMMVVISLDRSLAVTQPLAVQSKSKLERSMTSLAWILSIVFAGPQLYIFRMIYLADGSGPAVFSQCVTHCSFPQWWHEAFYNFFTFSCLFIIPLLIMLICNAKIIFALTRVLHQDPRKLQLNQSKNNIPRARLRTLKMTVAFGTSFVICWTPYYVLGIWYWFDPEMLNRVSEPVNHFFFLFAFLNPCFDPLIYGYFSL
Summary of the method: (§1)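 Anterior pituitaries from diestrus CD rats (200-250 g) were dissociated enzymatically (collagenase, hyaluronidase, then Viokase). Cells were cultured 4 days at 1.67 × 10^5 cells/mL in DME with 10% horse serum and 2.5% fetal calf serum, then washed serum-free. Duplicate cultures received LH-RH (2-5 × 10^-10 M) with a single analogue concentration in serum-free DME for 4 h at 37 °C. LH in the medium was measured by RIA and reported as % inhibition of LH-RH-stimulated release.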

Rattus norvegicus [2] = assay: Antiovulatory activity in sc dosed CD rat assessed as blockade of ovulation administered as six doses at 1200, 1230, 1300, 1350, 1400 and 1450 hrs during proestrus stage measured during estrus stage by dissecting microscopic analysis; format: functional
Summary of the method: (§2)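 Cycling Charles River CD rats were given six subcutaneous injections of analogue in 0.1 mL propylene glycol on the afternoon of proestrus, and controls received vehicle alone. Rats were killed the next morning (estrus). Ovulating animals were scored and ova in the oviducts were counted under a dissecting microscope.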

Rattus norvegicus [3] = assay: Antiovulatory activity in CD rat assessed as blockade of ovulation at 1 mg, sc administered as six doses at 1200, 1230, 1300, 1350, 1400 and 1450 hrs during proestrus stage measured during estrus stage by dissecting microscopic analysis; format: functional; summary of the method: as §2
[4] = biological target: T1, Gonadotropin-releasing hormone receptor (Rattus norvegicus); assay: In vitro antagonist activity at GNRHR in CD rat anterior pituitary gland assessed as inhibition of LH-RH-stimulated LH release at compound to LH-RH molar ratio of 200 after 4 hrs by radioimmunoassay; conditions: concentration not given here; summary of the method: as §1
[5] = biological target: T1, Gonadotropin-releasing hormone receptor (Rattus norvegicus); assay: In vitro antagonist activity at GNRHR in CD rat anterior pituitary gland assessed as ratio of molar concentration of compound to LH-RH for inhibition of LH-RH-stimulated LH release after 4 hrs by radioimmunoassay
Summary of the method: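 Monolayers were cultured 4 days from dissociated anterior pituitary cells of diestrus CD rats. They were exposed in duplicate to LH-RH (2-5 × 10^-10 M) plus multiple analogue concentrations in serum-free DME for 4 h at 37 °C. LH in the medium was measured by radioimmunoassay. The ED50 molar ratio is the analogue:LH-RH molar ratio giving 50% inhibition of LH-RH-stimulated LH release.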

Compound	inhibition [1] [%]	inhibition [4]	ED50 [5] [molar ratio]	ED50 (Rattus norvegicus [2]) [mg]	inhibition (INH) (Rattus norvegicus [3]) [%]
CC(=O)O.CC(C)C[C@H](NC(=O)[C@@H](Cc1ccccc1)NC(=O)[C@H](Cc1ccc(O)cc1)NC(=O)[C@H](CO)NC(=O)[C@H](Cc1c[nH]c2ccccc12)NC(=O)[C@H](CCC(N)=O)NC(=O)OCc1ccccc1)C(=O)N[C@@H](CCCNC(=N)N)C(=O)N1CCC[C@H]1C(=O)NCC(N)=O	–	–	–	>3	20
CC(C)C[C@H](NC(=O)[C@@H](Cc1ccc(O)cc1)NC(=O)[C@H](Cc1ccc(O)cc1)NC(=O)[C@H](CO)NC(=O)[C@H](Cc1c[nH]c2ccccc12)NC(=O)[C@@H](Cc1ccccc1)NC(=O)OCc1ccccc1)C(=O)N[C@@H](CCCNC(=N)N)C(=O)N1CCC[C@H]1C(=O)NCC(N)=O.Cl	–	83%	–	>1	0
CC(C)C[C@H](NC(=O)[C@@H](Cc1ccccc1)NC(=O)[C@H](Cc1ccc(O)cc1)NC(=O)[C@H](CO)NC(=O)[C@H](Cc1c[nH]c2ccccc12)NC(=O)[C@H](CCC(N)=O)NC(=O)OCc1ccccc1)C(=O)N[C@@H](CCCNC(=N)N)C(=O)N1CCC[C@H]1C(=O)NCC(N)=O	–	83% and 93%	22	–	–
CCNC(=O)[C@@H]1CCCN1C(=O)[C@H](CCCNC(=N)N)NC(=O)[C@H](CC(C)C)NC(=O)[C@H](NC(=O)[C@H](Cc1ccc(O)cc1)NC(=O)[C@H](CO)NC(=O)[C@H](Cc1c[nH]c2ccccc12)NC(=O)[C@H](CCC(N)=O)NC(=O)OCc1ccccc1)[C@@H](O)c1ccccc1.Cl	–	–	–	0.4	100
CC(=O)O.CCNC(=O)[C@@H]1CCCN1C(=O)[C@H](CCCNC(=N)N)NC(=O)[C@H](CC(C)C)NC(=O)[C@@H](CO)NC(=O)[C@H](Cc1ccc(O)cc1)NC(=O)[C@H](CO)NC(=O)[C@H](Cc1c[nH]c2ccccc12)NC(=O)[C@H](CCC(N)=O)NC(=O)OCc1ccccc1	–	50%	–	>1	0
CCNC(=O)[C@@H]1CCCN1C(=O)[C@H](CCCNC(=N)N)NC(=O)[C@H](CC(C)C)NC(=O)CNC(=O)[C@H](Cc1ccc(O)cc1)NC(=O)[C@H](CO)NC(=O)[C@H](Cc1c[nH]c2ccccc12)NC(=O)[C@H](CC(C)C)NC(=O)OCc1ccccc1.Cl	81	–	–	>1	20
CC(C)C[C@H](NC(=O)[C@@H](Cc1c[nH]c2ccccc12)NC(=O)[C@H](Cc1ccc(O)cc1)NC(=O)[C@H](CO)NC(=O)[C@H](Cc1c[nH]c2ccccc12)NC(=O)[C@H](CCC(N)=O)NC(=O)OCc1ccccc1)C(=O)N[C@@H](CCCNC(=N)N)C(=O)N1CCC[C@H]1C(=O)NCC(N)=O.Cl	–	87%	8	>1	0
CC(C)C[C@H](NC(=O)[C@@H](Cc1ccccc1)NC(=O)[C@H](Cc1ccc(O)cc1)NC(=O)[C@H](CO)NC(=O)[C@H](Cc1c[nH]c2ccccc12)NC(=O)[C@H](CCC(N)=O)NC(=O)OCc1ccccc1)C(=O)N[C@@H](CCCNC(=N)N)C(=O)N1CCC[C@H]1C(=O)NCC(N)=O.Cl	–	–	–	>1	–
CC(=O)O.CCNC(=O)[C@@H]1CCCN1C(=O)[C@H](CCCNC(=N)N)NC(=O)[C@H](CC(C)C)NC(=O)[C@@H](Cc1ccc(OC)cc1)NC(=O)[C@H](Cc1ccc(O)cc1)NC(=O)[C@H](CO)NC(=O)[C@H](Cc1c[nH]c2ccccc12)NC(=O)[C@H](COCc1ccccc1)NS(C)(=O)=O	–	75%	–	>1	0

Now from value to compound, other results behind:

inhibition [1] [%]	inhibition [4]	ED50 [5] [molar ratio]	Compound	ED50 (Rattus norvegicus [2]) [mg]	inhibition (INH) (Rattus norvegicus [3]) [%]
15	–	–	CC(C)C[C@H](NC(=O)CNC(=O)[C@H](Cc1ccc(O)cc1)NC(=O)[C@H](CO)NC(=O)[C@H](Cc1c[nH]c2ccccc12)NC(=O)[C@H](CCC(N)=O)NC(=O)OC(C)(C)C)C(=O)N[C@@H](CCCNC(=N)N)C(=O)N1CCC[C@H]1C(=O)NCC(N)=O (HELM PEPTIDE1{[CC(C)(C)OC(=O)[*:2]].Q.W.S.Y.G.L.R.P.G.[am]}$$$$V2.0)	–	–
48	–	–	CC(C)C[C@H](NC(=O)CNC(=O)[C@H](Cc1ccc(O)cc1)NC(=O)[C@H](CO)NC(=O)[C@H](Cc1c[nH]c2ccccc12)NC(=O)[C@@H](NC(=O)OCc1ccccc1)C(C)C)C(=O)N[C@@H](CCCNC(=N)N)C(=O)N1CCC[C@H]1C(=O)NCC(N)=O (HELM PEPTIDE1{[O=C(OCc1ccccc1)[*:2]].V.W.S.Y.G.L.R.P.G.[am]}$$$$V2.0)	–	–
19	–	–	CC(C)C[C@H](NC(=O)CNC(=O)[C@H](Cc1ccc(O)cc1)NC(=O)[C@H](CO)NC(=O)[C@H](Cc1c[nH]c2ccccc12)NC(=O)NC1CCCCC1)C(=O)N[C@@H](CCCNC(=N)N)C(=O)N1CCC[C@H]1C(=O)NCC(N)=O ({NHcHex-CO}-WSYGLRPG-NH2)	–	–
–	68%	–	CC(C)C[C@H](NC(=O)[C@@H](CO)NC(=O)[C@H](Cc1ccc(O)cc1)NC(=O)[C@H](CO)NC(=O)[C@H](Cc1c[nH]c2ccccc12)NC(=O)[C@H](COCc1ccccc1)NC(=O)OC(C)(C)C)C(=O)N[C@@H](CCCNC(=N)N)C(=O)N1CCC[C@H]1C(=O)NCC(N)=O.Cl	>1	0
51	–	–	CC(C)C[C@H](NC(=O)CNC(=O)[C@H](Cc1ccc(O)cc1)NC(=O)[C@H](CO)NC(=O)[C@H](Cc1c[nH]c2ccccc12)NC(=O)Cc1ccccc1)C(=O)N[C@@H](CCCNC(=N)N)C(=O)N1CCC[C@H]1C(=O)NCC(N)=O (HELM PEPTIDE1{[O=C(Cc1ccccc1)[*:2]].W.S.Y.G.L.R.P.G.[am]}$$$$V2.0)	–	–
100	–	–	CCNC(=O)[C@@H]1CCCN1C(=O)[C@H](CCCNC(=N)N)NC(=O)[C@H](CC(C)C)NC(=O)[C@@H](C)NC(=O)[C@H](Cc1ccc(O)cc1)NC(=O)[C@H](CO)NC(=O)[C@H](Cc1c[nH]c2ccccc12)NC(=O)[C@H](CCC(N)=O)NC(=O)OCc1ccccc1.Cl	>3	20
95	–	750	CC(C)C[C@H](NC(=O)CNC(=O)[C@H](Cc1ccc(O)cc1)NC(=O)[C@H](CO)NC(=O)[C@H](Cc1c[nH]c2ccccc12)NC(=O)[C@H](CC(C)C)NC(=O)OCc1ccccc1)C(=O)N[C@@H](CCCNC(=N)N)C(=O)N1CCC[C@H]1C(=O)NCC(N)=O.Cl (HELM PEPTIDE1{[O=C(OCc1ccccc1)[*:2]].L.W.S.Y.G.L.R.P.G.[am]}$$$$V2.0)	>3	40
70	–	–	CC[C@H](C)[C@H](NC(=O)OCc1ccccc1)C(=O)N[C@@H](Cc1c[nH]c2ccccc12)C(=O)N[C@@H](CO)C(=O)N[C@@H](Cc1ccc(O)cc1)C(=O)NCC(=O)N[C@@H](CC(C)C)C(=O)N[C@@H](CCCNC(=N)N)C(=O)N1CCC[C@H]1C(=O)NCC(N)=O.Cl (HELM PEPTIDE1{[O=C(OCc1ccccc1)[*:2]].I.W.S.Y.G.L.R.P.G.[am]}$$$$V2.0)	>1	20
0	–	–	CC(C)C[C@H](NC(=O)CNC(=O)[C@H](Cc1ccc(O)cc1)NC(=O)[C@H](CO)NC(=O)[C@H](Cc1c[nH]c2ccccc12)NC(=O)[C@H](CCC(N)=O)NC=O)C(=O)N[C@@H](CCCNC(=N)N)C(=O)N1CCC[C@H]1C(=O)NCC(N)=O (HELM PEPTIDE1{[O=C[*:2]].Q.W.S.Y.G.L.R.P.G.[am]}$$$$V2.0)	–	–
40	–	–	CCNC(=O)CNC(=O)[C@@H]1CCCN1C(=O)[C@H](CCCNC(=N)N)NC(=O)[C@H](CC(C)C)NC(=O)CNC(=O)[C@H](Cc1ccc(O)cc1)NC(=O)[C@H](CO)NC(=O)[C@H](Cc1c[nH]c2ccccc12)NC(=O)[C@H](CCC(N)=O)NC(=O)OCc1ccccc1 (HELM PEPTIDE1{[O=C(OCc1ccccc1)[*:2]].Q.W.S.Y.G.L.R.P.G.[CCN[*:1]]}$$$$V2.0)	–	–
35	–	–	CC(C)C[C@H](NC(=O)CNC(=O)[C@H](Cc1ccc(O)cc1)NC(=O)[C@H](CO)NC(=O)[C@H](Cc1c[nH]c2ccccc12)NC(=O)[C@H](CC(N)=O)NC(=O)OCc1ccccc1)C(=O)N[C@@H](CCCNC(=N)N)C(=O)N1CCC[C@H]1C(=O)NCC(N)=O (HELM PEPTIDE1{[O=C(OCc1ccccc1)[*:2]].N.W.S.Y.G.L.R.P.G.[am]}$$$$V2.0)	–	–
16	–	–	CC(C)C[C@H](NC(=O)CNC(=O)[C@H](Cc1ccc(O)cc1)NC(=O)[C@H](CO)NC(=O)[C@H](Cc1c[nH]c2ccccc12)NC(=O)[C@H](Cc1ccc(O)cc1)NC(=O)OCc1ccccc1)C(=O)N[C@@H](CCCNC(=N)N)C(=O)N1CCC[C@H]1C(=O)NCC(N)=O (HELM PEPTIDE1{[O=C(OCc1ccccc1)[*:2]].Y.W.S.Y.G.L.R.P.G.[am]}$$$$V2.0)	–	–
